The record followed here is ChEMBL document CHEMBL2163325, “Discovery of phosphoinositide 3-kinases (PI3K) p110β isoform inhibitor 4-[2-hydroxyethyl(1-naphthylmethyl)amino]-6-[(2S)-2-methylmorpholin-4-yl]-1H-pyrimidin-2-one, an effective antithrombotic agent without associated bleeding and insulin resistance” (Bioorg Med Chem Lett, 2012).

Data set [1] concerns the target Phosphatidylinositol 4,5-bisphosphate 3-kinase catalytic subunit beta isoform (Homo sapiens, UniProt P42338). Briefly: Inhibition of human recombinant His6-tagged PI3K p110beta expressed in baculovirus infected cells using DiC8-PI(4,5)P2 as substrate after 20 mins by AlphaScreen assay. On the technique in general: Alpha assays give light when donor and acceptor beads are brought close together.

The target in data set [2] is Phosphatidylinositol 4,5-bisphosphate 3-kinase catalytic subunit alpha isoform (Homo sapiens, UniProt P42336). Briefly: Inhibition of human recombinant His6-tagged PI3K p110alpha expressed in baculovirus infected cells using DiC8-PI(4,5)P2 as substrate after 20 mins by AlphaScreen assay.
Sequence of Phosphatidylinositol 4,5-bisphosphate 3-kinase catalytic subunit alpha isoform (P42336 whole entry, canonical isoform): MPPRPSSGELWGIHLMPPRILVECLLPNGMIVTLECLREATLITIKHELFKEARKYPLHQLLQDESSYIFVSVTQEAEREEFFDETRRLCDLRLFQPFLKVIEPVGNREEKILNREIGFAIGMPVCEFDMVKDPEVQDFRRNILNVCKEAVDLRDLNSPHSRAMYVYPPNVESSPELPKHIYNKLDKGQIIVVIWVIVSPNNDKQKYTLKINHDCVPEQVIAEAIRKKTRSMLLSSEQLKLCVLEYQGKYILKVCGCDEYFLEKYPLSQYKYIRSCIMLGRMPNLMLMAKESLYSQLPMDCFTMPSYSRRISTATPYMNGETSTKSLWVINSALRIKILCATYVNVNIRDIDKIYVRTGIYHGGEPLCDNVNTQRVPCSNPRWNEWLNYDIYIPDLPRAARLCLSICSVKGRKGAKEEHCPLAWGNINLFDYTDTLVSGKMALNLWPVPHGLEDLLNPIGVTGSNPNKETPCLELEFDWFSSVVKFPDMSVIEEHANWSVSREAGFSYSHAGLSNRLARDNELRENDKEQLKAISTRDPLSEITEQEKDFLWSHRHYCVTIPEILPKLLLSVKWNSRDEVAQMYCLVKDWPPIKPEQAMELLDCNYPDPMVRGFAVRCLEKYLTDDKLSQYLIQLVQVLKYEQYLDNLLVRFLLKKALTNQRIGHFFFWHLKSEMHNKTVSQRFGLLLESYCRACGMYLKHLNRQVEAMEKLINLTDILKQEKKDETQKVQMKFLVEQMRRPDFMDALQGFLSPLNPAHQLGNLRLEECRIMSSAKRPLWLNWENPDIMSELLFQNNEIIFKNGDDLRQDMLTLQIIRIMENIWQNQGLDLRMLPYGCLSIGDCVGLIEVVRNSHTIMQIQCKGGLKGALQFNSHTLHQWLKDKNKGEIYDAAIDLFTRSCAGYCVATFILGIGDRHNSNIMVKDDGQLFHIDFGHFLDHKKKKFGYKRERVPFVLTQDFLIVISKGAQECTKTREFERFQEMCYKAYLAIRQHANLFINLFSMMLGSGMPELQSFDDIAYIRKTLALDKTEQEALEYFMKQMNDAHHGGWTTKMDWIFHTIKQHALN
Data set [3] can be described thus: Lipophilicity, log D of the compound at pH 7.4 by HPLC analysis. It is filed as physicochemical. Particulars: buffer. Summed up:
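LogD measured at pH 7.4 by HPLC.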

The species entered for data set [4] is Homo sapiens. Briefly: Selectivity ratio of IC50 for human PI3K p110alpha to IC50 for human PI3K p110beta.
In data set [5] the target is Cytochrome P450 3A4 (Homo sapiens, UniProt P08684). Briefly: Inhibition of CYP3A4. Type of data set: ADME.
Sequence of Cytochrome P450 3A4 (P08684 whole entry): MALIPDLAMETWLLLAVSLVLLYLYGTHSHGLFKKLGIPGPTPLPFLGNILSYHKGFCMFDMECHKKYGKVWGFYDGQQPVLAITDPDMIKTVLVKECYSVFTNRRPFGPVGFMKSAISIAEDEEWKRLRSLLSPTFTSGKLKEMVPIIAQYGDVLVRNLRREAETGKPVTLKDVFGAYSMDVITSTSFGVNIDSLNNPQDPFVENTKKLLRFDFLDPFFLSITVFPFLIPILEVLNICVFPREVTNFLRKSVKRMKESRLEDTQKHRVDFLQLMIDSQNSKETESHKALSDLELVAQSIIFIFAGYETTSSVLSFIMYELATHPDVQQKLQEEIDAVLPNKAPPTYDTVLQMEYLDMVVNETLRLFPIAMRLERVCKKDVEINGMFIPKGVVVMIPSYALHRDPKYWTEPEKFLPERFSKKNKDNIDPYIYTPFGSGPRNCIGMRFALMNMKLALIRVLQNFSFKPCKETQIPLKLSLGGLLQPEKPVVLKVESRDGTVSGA
Data set [6] addresses Cytochrome P450 2C9 (Homo sapiens, UniProt P11712). Briefly: Inhibition of CYP2C9. Type of data set: ADME.
Data set [7] is described as follows: Toxicity in human adipocytes assessed as inhibition of insulin-induced glucose uptake. Type of data set: cell-based, Adipocyte.
For data set [8], the system named is Rattus norvegicus. Briefly: Toxicity in overnight fasted Sprague-Dawley rat assessed as induction of insulin resistance administered as 30 mins infusion. Type of data set: organism-based. The settings on record: in vivo, iv, 0.5 h. A digest of the protocol:
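Overnight fasted SD rats (N = 6) infused with 4 consecutive escalating doses, each over 30 min. Blood taken at the end of each interval for plasma exposure, glucose and insulin. HOMA index is glucose × insulin, normalized to vehicle controls (N = 4) and pretreatment medians. Mean ± SEM.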

Sequence of Phosphatidylinositol 4,5-bisphosphate 3-kinase catalytic subunit beta isoform (P42338 whole entry, canonical isoform): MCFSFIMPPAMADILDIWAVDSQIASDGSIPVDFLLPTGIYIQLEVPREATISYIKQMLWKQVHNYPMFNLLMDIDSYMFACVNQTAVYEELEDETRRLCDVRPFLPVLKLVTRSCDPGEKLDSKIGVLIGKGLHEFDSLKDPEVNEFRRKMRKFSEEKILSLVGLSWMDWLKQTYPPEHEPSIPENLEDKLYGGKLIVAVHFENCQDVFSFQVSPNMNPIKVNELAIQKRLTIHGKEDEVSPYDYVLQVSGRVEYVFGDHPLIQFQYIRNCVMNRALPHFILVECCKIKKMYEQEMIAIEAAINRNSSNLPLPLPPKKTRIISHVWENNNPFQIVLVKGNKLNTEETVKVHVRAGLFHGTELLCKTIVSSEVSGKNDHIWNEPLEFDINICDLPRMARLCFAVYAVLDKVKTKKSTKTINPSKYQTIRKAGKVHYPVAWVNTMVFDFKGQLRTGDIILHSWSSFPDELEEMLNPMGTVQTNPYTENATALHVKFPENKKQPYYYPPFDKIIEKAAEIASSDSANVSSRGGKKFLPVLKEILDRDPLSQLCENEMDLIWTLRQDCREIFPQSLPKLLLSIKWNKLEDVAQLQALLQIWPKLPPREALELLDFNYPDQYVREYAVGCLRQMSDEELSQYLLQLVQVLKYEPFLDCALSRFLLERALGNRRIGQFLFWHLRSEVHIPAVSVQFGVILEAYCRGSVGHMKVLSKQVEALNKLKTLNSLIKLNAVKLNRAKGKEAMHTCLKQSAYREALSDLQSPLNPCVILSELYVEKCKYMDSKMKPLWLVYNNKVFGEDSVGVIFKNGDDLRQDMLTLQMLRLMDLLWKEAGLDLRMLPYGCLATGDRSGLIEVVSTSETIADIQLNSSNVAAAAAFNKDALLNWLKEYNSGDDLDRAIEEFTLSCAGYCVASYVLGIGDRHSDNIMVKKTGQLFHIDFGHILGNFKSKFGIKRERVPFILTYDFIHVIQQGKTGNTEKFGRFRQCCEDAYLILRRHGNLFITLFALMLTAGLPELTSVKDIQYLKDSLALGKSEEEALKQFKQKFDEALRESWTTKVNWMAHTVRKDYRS
Sequence of Cytochrome P450 2C9 (P11712 whole entry): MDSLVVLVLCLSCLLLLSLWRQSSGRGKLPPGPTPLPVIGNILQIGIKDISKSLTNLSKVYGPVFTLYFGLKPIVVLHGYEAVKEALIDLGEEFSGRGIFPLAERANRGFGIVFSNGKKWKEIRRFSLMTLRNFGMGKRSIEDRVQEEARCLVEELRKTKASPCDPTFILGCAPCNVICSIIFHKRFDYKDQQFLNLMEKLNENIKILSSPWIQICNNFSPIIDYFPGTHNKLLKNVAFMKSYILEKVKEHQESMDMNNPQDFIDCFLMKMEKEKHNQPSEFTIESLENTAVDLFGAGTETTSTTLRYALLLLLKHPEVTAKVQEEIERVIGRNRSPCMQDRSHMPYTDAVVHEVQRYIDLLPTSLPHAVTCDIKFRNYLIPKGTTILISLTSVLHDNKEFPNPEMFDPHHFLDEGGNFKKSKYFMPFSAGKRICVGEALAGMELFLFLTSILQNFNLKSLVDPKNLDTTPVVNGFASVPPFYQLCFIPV

For `CC1CN(c2cc(=O)[nH]c(NCc3cccc4ccccc34)n2)CCO1` (stereo unspecified), the IC50 (as a rule, the concentration needed to halve the response being measured) in data set [1] was found to be 0.034 µM; in data set [2] it was 2.2 µM. Also, the logD (in general, the decadic logarithm of the distribution of all forms, ionised or not, between an organic phase and buffer at a given pH) in data set [3] stood at 2.9. Further, in data set [4], the Ratio IC50 is 65.
For `CCN(Cc1cccc2ccccc12)c1cc(N2CCOCC2)nc(=O)[nH]1`, in that order: 0.13 µM, 82.8 µM, 2.5 and 628.
For `CCC(O)CN(Cc1cccc2ccccc12)c1cc(N2CCOCC2)nc(=O)[nH]1` (stereo unspecified) the same measures were 0.22 µM, 149 µM, 2.5 and 690.
For `CN(Cc1cccc2ccccc12)c1cc(N2CCOCC2)nc(=O)[nH]1` the same measures were 0.6 µM, 212 µM, 2.37 and 355.
`COC1CN(c2cc(=O)[nH]c(NCc3cccc4ccccc34)n2)C1`: the IC50 was 24 µM in data set [1] and 82.6 µM in data set [2]. In data set [3], this compound returned a log distribution coefficient (logD) of 2.7.
For `C[C@@H]1CN(c2cc(N(CCO)Cc3cccc4ccccc34)[nH]c(=O)n2)CCO1`, in that order: 1 µM, 349 µM and 1.9.
With `CN(C)CCCN(Cc1cccc2ccccc12)c1cc(N2CCOCC2)nc(=O)[nH]1`, the half-inhibitory concentration (IC50) was 1.2 µM in data set [1] and greater than 83.3 µM in data set [2]. The compound also showed a logD in data set [3] of 1.5. The Ratio IC50 in data set [4] is greater than 64.
For `O=c1nc(N2CCOCC2)cc(N(CCCCO)Cc2cccc3ccccc23)[nH]1`, in that order: 0.2 µM, 73.7 µM, 1.8 and 373.
Turning to `Cc1cc(-c2cc(=O)[nH]c(NCc3cccc4ccccc34)n2)ccn1`, the IC50 in data set [1] was 0.007 µM; in data set [2] it was 0.84 µM; in data set [5] it was 0.7 µM; in data set [6], 0.4 µM. Further, the pH-dependent lipophilicity (logD) in data set [3] turned out to be 2.6.
Consider `CC(O)CN(Cc1cccc2ccccc12)c1cc(N2CCOCC2)nc(=O)[nH]1` (stereo unspecified), for which the 50% inhibitory concentration (IC50) in data set [1] is 0.14 µM; in data set [2], 112 µM. This compound also registered a logD in data set [3] of 2. In data set [4], the Ratio IC50 came to 808.
On to `O=c1cc(-c2cn[nH]c2)nc(NCc2cccc3ccccc23)[nH]1`, for which the half-maximal inhibitory concentration (IC50) in data set [1] was determined as 11 µM; in data set [2], 62.3 µM. This compound returned a log distribution coefficient (logD) in data set [3] of 1.9.
As for `CN(C)CCN(Cc1cccc2ccccc12)c1cc(N2CCOCC2)nc(=O)[nH]1`, the IC50 in data set [1] is 3.1 µM; in data set [2], greater than 83.3 µM. The compound also showed a logD in data set [3] of 1.4. For the same compound, the Ratio IC50 in data set [4] was greater than 26.
Regarding `O=c1nc(N2CCOCC2)cc(N(Cc2cccc3ccccc23)CC(O)C(F)(F)F)[nH]1` (stereo unspecified), the half-inhibitory concentration (IC50) in data set [1] amounted to 0.98 µM; in data set [2], 56.9 µM. For the same compound, the logD in data set [3] was determined as 3. Also, the Ratio IC50 in data set [4] came out at 58.
With `O=c1cc(N2CCC(O)CC2)nc(NCc2cccc3ccccc23)[nH]1`, the 50% inhibitory concentration (IC50) came to 31 µM in data set [1] and 160 µM in data set [2]. The same compound yielded a logD in data set [3] of 1.6.
On to `O=c1nc(N2CCOCC2)cc(N(CCO)Cc2cccc3ccccc23)[nH]1`, for which the IC50 in data set [1] was 0.09 µM; in data set [2], 30.8 µM. This compound also returned a log distribution coefficient (logD) in data set [3] of 1.55. In addition, the Ratio IC50 in data set [4] amounted to 340.
`O=c1nc(N2CCOCC2)cc(N(CCCO)Cc2cccc3ccccc23)[nH]1`: the half-inhibitory concentration (IC50) in data set [1] was determined as 0.1 µM; in data set [2], 51.5 µM. The compound further came in with a logD in data set [3] of 1.75. Also, the Ratio IC50 in data set [4] was found to be 524.
For `O=c1nc(N2CCOCC2)cc(N(Cc2cccc3ccccc23)C2CC2)[nH]1`, in that order: 0.97 µM, 76 µM, 2.6 and 78.
For `Cc1cc([C@@H](C)Nc2ccccc2C(=O)O)c2nc(N3CCOCC3)cc(=O)n2c1` [AZD-6482], the IC50 in data set [7] was found to be 4.4 µM. Moreover, the Activity result in data set [8] is reported as “Dose-dependent effect”.
Turning to `CC(C)(CO)CN(Cc1cccc2ccccc12)c1cc(N2CCOCC2)nc(=O)[nH]1`, the 50% inhibitory concentration (IC50) in data set [1] was found to be 1.4 µM; in data set [2], 205 µM. This compound gave a log distribution coefficient (logD) in data set [3] of 3.15. Further, the Ratio IC50 in data set [4] was 143.
